Assay: phase I study BOS172738-01: safety and tolerability
Assay type: in vivo, human
Conditions: for patients who discontinued study treatment due to AEs: interim cut-off
Outline: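 Patients received at least one dose of oral drug given once daily in 28-day cycles. Part A escalated 10–150 mg, by accelerated titration (dose doubling) and then 3+3 Fibonacci steps; part B used 75 mg. AEs were graded by CTCAE v4.03 from first dose to 31 days after last dose. DLTs counted in cycle 1. Missing causality was scored as related and missing grade as grade 3.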

[1] = part A, all dose levels, n = 67
[2] = part B, RET gene-fusion NSCLC, 75 mg, n = 20
[3] = part B, RET gene-mutant MTC, 75 mg, n = 7

COc1cc2cc(-c3ccc(CC(=O)Nc4cc(C(C)(C)C(F)(F)F)no4)cn3)cnc2cc1OC [BOS172738]
TEAE related to BOS, any [1]: 61 (91) n (%) | TEAE related to BOS, grade ≥3 [1]: 39 (58) n (%) | patients who discontinued study treatment due to AEs (part A, % of 69 screened): 18 (26%) n (%) | Any TEAE (part B total, n = 50): 50 (100) n (%) | Any TEAE leading to BOS discontinuation (part B total, n = 50): 7 (14) n (%) | Any TEAE leading to BOS dose interruption (part B total, n = 50): 33 (66) n (%) | Any TEAE leading to BOS dose reduction (part B total, n = 50): 10 (20) n (%) | Any TEAE leading to study discontinuation (part B total, n = 50): 7 (14) n (%) | Any TEAE related to BOS leading to BOS discontinuation (part B total, n = 50): 2 (4) n (%) | Any TEAE related to BOS leading to study discontinuation (part B total, n = 50): 1 (2) n (%) | Any TEAE resulting in death (part B total, n = 50): 2 (4) n (%) | Any TEAE, grade ≥3 (part B total, n = 50): 41 (82) n (%) | Serious TEAEs related to BOS (part B total, n = 50): 2 (4) n (%) | Serious TEAEs, any (part B total, n = 50): 28 (56) n (%) | TEAE related to BOS, CTCAE grade ≥3: Anemia (part B total, n = 50): 3 (6) n (%) | TEAE related to BOS, CTCAE grade ≥3: Asthenia (part B total, n = 50): 0 n (%) | TEAE related to BOS, CTCAE grade ≥3: Blood creatinine phosphokinase increased (part B total, n = 50): 10 (20) n (%) | TEAE related to BOS, CTCAE grade ≥3: Diarrhea (part B total, n = 50): 0 n (%) | TEAE related to BOS, CTCAE grade ≥3: Hypophosphatemia (part B total, n = 50): 3 (6) n (%) | TEAE related to BOS, CTCAE grade ≥3: Lymphopenia (part B total, n = 50): 2 (4) n (%) | TEAE related to BOS, CTCAE grade ≥3: Muscular weakness (part B total, n = 50): 0 n (%) | TEAE related to BOS, CTCAE grade ≥3: Myositis (part B total, n = 50): 0 n (%) | TEAE related to BOS, CTCAE grade ≥3: Neutropenia (part B total, n = 50): 0 n (%) | TEAE related to BOS, CTCAE grade ≥3: Neutrophil count decreased (part B total, n = 50): 7 (14) n (%) | TEAE related to BOS, any (part B total, n = 50): 38 (76) n (%) | TEAE related to BOS, grade ≥3 (part B total, n = 50): 24 (48) n (%) | Any TEAE (part B, Other, 75 mg, n = 23): 23 (100) n (%) | Any TEAE leading to BOS discontinuation (part B, Other, 75 mg, n = 23): 5 (22) n (%) | Any TEAE leading to BOS dose interruption (part B, Other, 75 mg, n = 23): 11 (48) n (%) | Any TEAE leading to BOS dose reduction (part B, Other, 75 mg, n = 23): 4 (17) n (%) | Any TEAE leading to study discontinuation (part B, Other, 75 mg, n = 23): 3 (13) n (%) | Any TEAE related to BOS leading to BOS discontinuation (part B, Other, 75 mg, n = 23): 1 (4) n (%) | Any TEAE related to BOS leading to study discontinuation (part B, Other, 75 mg, n = 23): 0 n (%) | Any TEAE resulting in death (part B, Other, 75 mg, n = 23): 1 (4) n (%) | Any TEAE, grade ≥3 (part B, Other, 75 mg, n = 23): 16 (70) n (%) | Serious TEAEs related to BOS (part B, Other, 75 mg, n = 23): 1 (4) n (%) | Serious TEAEs, any (part B, Other, 75 mg, n = 23): 17 (74) n (%) | TEAE related to BOS, CTCAE grade ≥3: Anemia (part B, Other, 75 mg, n = 23): 1 (4) n (%) | TEAE related to BOS, CTCAE grade ≥3: Asthenia (part B, Other, 75 mg, n = 23): 0 n (%) | TEAE related to BOS, CTCAE grade ≥3: Blood creatinine phosphokinase increased (part B, Other, 75 mg, n = 23): 0 n (%) | TEAE related to BOS, CTCAE grade ≥3: Diarrhea (part B, Other, 75 mg, n = 23): 0 n (%) | TEAE related to BOS, CTCAE grade ≥3: Hypophosphatemia (part B, Other, 75 mg, n = 23): 1 (4) n (%) | TEAE related to BOS, CTCAE grade ≥3: Lymphopenia (part B, Other, 75 mg, n = 23): 1 (4) n (%) | TEAE related to BOS, CTCAE grade ≥3: Muscular weakness (part B, Other, 75 mg, n = 23): 0 n (%) | TEAE related to BOS, CTCAE grade ≥3: Myositis (part B, Other, 75 mg, n = 23): 0 n (%) | TEAE related to BOS, CTCAE grade ≥3: Neutropenia (part B, Other, 75 mg, n = 23): 0 n (%) | TEAE related to BOS, CTCAE grade ≥3: Neutrophil count decreased (part B, Other, 75 mg, n = 23): 1 (4) n (%) | TEAE related to BOS, any (part B, Other, 75 mg, n = 23): 11 (48) n (%) | TEAE related to BOS, grade ≥3 (part B, Other, 75 mg, n = 23): 4 (17) n (%) | Any TEAE [2]: 20 (100) n (%) | Any TEAE leading to BOS discontinuation [2]: 1 (5) n (%) | Any TEAE leading to BOS dose interruption [2]: 17 (85) n (%) | Any TEAE leading to BOS dose reduction [2]: 4 (20) n (%) | Any TEAE leading to study discontinuation [2]: 3 (15) n (%) | Any TEAE related to BOS leading to BOS discontinuation [2]: 0 n (%) | Any TEAE related to BOS leading to study discontinuation [2]: 0 n (%) | Any TEAE resulting in death [2]: 1 (5) n (%) | Any TEAE, grade ≥3 [2]: 19 (95) n (%) | Serious TEAEs related to BOS [2]: 1 (5) n (%) | Serious TEAEs, any [2]: 9 (45) n (%) | TEAE related to BOS, CTCAE grade ≥3: Anemia [2]: 2 (10) n (%) | TEAE related to BOS, CTCAE grade ≥3: Asthenia [2]: 0 n (%) | TEAE related to BOS, CTCAE grade ≥3: Blood creatinine phosphokinase increased [2]: 8 (40) n (%) | TEAE related to BOS, CTCAE grade ≥3: Diarrhea [2]: 0 n (%) | TEAE related to BOS, CTCAE grade ≥3: Hypophosphatemia [2]: 0 n (%) | TEAE related to BOS, CTCAE grade ≥3: Lymphopenia [2]: 1 (5) n (%) | TEAE related to BOS, CTCAE grade ≥3: Muscular weakness [2]: 0 n (%) | TEAE related to BOS, CTCAE grade ≥3: Myositis [2]: 0 n (%) | TEAE related to BOS, CTCAE grade ≥3: Neutropenia [2]: 0 n (%) | TEAE related to BOS, CTCAE grade ≥3: Neutrophil count decreased [2]: 5 (25) n (%) | TEAE related to BOS, any [2]: 20 (100) n (%) | TEAE related to BOS, grade ≥3 [2]: 14 (70) n (%) | Any TEAE [3]: 7 (100) n (%) | Any TEAE leading to BOS discontinuation [3]: 1 (14) n (%) | Any TEAE leading to BOS dose interruption [3]: 5 (71) n (%) | Any TEAE leading to BOS dose reduction [3]: 2 (29) n (%) | Any TEAE leading to study discontinuation [3]: 1 (14) n (%) | Any TEAE related to BOS leading to BOS discontinuation [3]: 1 (14) n (%) | Any TEAE related to BOS leading to study discontinuation [3]: 1 (14) n (%) | Any TEAE resulting in death [3]: 0 n (%) | Any TEAE, grade ≥3 [3]: 6 (86) n (%) | Serious TEAEs related to BOS [3]: 0 n (%) | Serious TEAEs, any [3]: 2 (29) n (%) | TEAE related to BOS, CTCAE grade ≥3: Anemia [3]: 0 n (%) | TEAE related to BOS, CTCAE grade ≥3: Asthenia [3]: 0 n (%) | TEAE related to BOS, CTCAE grade ≥3: Blood creatinine phosphokinase increased [3]: 2 (29) n (%) | TEAE related to BOS, CTCAE grade ≥3: Diarrhea [3]: 0 n (%) | TEAE related to BOS, CTCAE grade ≥3: Hypophosphatemia [3]: 2 (29) n (%) | TEAE related to BOS, CTCAE grade ≥3: Lymphopenia [3]: 0 n (%) | TEAE related to BOS, CTCAE grade ≥3: Muscular weakness [3]: 0 n (%) | TEAE related to BOS, CTCAE grade ≥3: Myositis [3]: 0 n (%) | TEAE related to BOS, CTCAE grade ≥3: Neutropenia [3]: 0 n (%) | TEAE related to BOS, CTCAE grade ≥3: Neutrophil count decreased [3]: 1 (14) n (%) | TEAE related to BOS, any [3]: 7 (100) n (%) | TEAE related to BOS, grade ≥3 [3]: 6 (86) n (%) | patients who discontinued study treatment due to AEs (part B, % of 54 screened): 7 (13%) n (%) | BOS172738-related TEAEs (parts A and B, final cut-off): 85% | BOS172738-related TEAEs, grade ≥3 (parts A and B, final cut-off): 54% | BOS172738-related grade ≥3 anemia (parts A and B, final cut-off): 9% | BOS172738-related grade ≥3 blood creatine phosphokinase increased (parts A and B, final cut-off): 25% | BOS172738-related grade ≥3 neutrophil count decreased (parts A and B, final cut-off): 10% | patients with at least one TEAE (parts A and B, final data cut-off): 100% | elevated blood creatine phosphokinase leading to dose interruption (pooled data): 28% | elevated blood creatine phosphokinase leading to dose reduction (pooled data): 17% | elevated blood creatine phosphokinase leading to treatment discontinuation (pooled data): 2%
